From ChEMBL document CHEMBL3046823, “Insect muscarinic acetylcholine receptor: pharmacological and toxicological profiles of antagonists and agonists” (J Agric Food Chem, 2007) come the findings set out here.

The test system of test [1] is Musca domestica. Put plainly: Toxicity to Musca domestica (house fly) assessed as mortality at 6.25 ug/fly measured after 2.5 hr. The format is functional. The gist of the method: (§1)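 Insecticide-susceptible adult female Musca (~25 mg) received PPP (2.5 µg/fly in 0.5 µL acetone, abdominal ventrum), then 90 min at room temperature. The compound (active ingredient) was given by intrathoracic injection in 0.22 µL water or 25-50% Me2SO/water. Mortality was scored at 0.5, 1.0, 1.5, 2.5 and 24 h.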

In test [2] the test system is Musca domestica. Kind of test: Toxicity to Musca domestica (house fly) assessed as mortality at 6.25 ug/fly measured after 1.5 hr. Type of test: functional. The gist of the method: as §1
The target of test [3] is T1, Muscarinic acetylcholine receptor DM1 (Drosophila melanogaster, UniProt P16395). Kind of test: Displacement of [3H]QNB from Drosophila melanogaster mAChR by scintillation counting. Background: In a radioligand displacement assay an active substance lowers the binding of a labelled ligand.
T1 sequence (P16395 whole entry): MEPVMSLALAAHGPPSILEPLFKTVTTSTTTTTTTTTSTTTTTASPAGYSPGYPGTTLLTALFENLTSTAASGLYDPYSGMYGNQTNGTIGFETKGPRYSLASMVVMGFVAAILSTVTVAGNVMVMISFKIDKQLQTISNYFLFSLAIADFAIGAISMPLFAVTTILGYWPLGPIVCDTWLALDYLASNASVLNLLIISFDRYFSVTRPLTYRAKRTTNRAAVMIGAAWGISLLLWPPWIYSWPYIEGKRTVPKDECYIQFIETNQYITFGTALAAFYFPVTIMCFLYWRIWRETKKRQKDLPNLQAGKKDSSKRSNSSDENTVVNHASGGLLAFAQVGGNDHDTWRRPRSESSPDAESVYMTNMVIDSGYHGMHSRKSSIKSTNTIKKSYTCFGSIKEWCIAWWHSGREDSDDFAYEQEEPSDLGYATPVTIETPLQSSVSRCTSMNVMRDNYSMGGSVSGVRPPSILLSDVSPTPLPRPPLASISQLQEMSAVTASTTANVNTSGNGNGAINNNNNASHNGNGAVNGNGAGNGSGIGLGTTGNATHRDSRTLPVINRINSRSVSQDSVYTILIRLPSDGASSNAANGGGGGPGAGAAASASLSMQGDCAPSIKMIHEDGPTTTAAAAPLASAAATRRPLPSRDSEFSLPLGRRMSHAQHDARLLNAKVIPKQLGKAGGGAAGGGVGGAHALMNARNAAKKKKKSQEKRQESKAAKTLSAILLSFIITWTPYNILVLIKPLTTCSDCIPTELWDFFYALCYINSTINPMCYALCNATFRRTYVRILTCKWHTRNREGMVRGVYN
Test [4] deals with Musca domestica. Put plainly: Toxicity to Musca domestica (house fly) assessed as mortality at 6.25 ug/fly measured after 1 hr. The format is functional. In short, it runs like this:
as §1

Test [5] concerns Musca domestica. Put plainly: Toxicity to Musca domestica (house fly) assessed as mortality at 6.25 ug/fly measured after 24 hr. Type of test: functional. In short, it runs like this:
as §1

The target of test [6] is T1, Muscarinic acetylcholine receptor DM1. Kind of test: Displacement of [3H]AF-DX 384 from Drosophila melanogaster mAChR by scintillation counting.
Test [7] relates to Musca domestica. Kind of test: Toxicity to Musca domestica (house fly) assessed as mortality at 6.25 ug/fly measured after 0.5 hr. The format is functional. In short, it runs like this: as §1
Test [8] deals with Musca domestica. Put plainly: Toxicity to Musca domestica (house fly) assessed as mortality at 75 ug/fly measured after 1 hr. Type of test: functional. The gist of the method: as §1
Test [9] deals with Musca domestica. Kind of test: Toxicity to Musca domestica (house fly) assessed as mortality at 75 ug/fly measured after 1.5 hr. The format is functional. In short, it runs like this:
as §1

Test [10] has as its system Musca domestica. Kind of test: Toxicity to Musca domestica (house fly) assessed as mortality at 7.5 ug/fly measured after 1 hr. The format is functional. The gist of the method:
as §1

The subject of test [11] is Musca domestica. Put plainly: Ex vivo inhibition of [3H]QNB binding in brain of Musca domestica (house fly) at 25 ug/fly measured after 0.5 hr. The format is functional. The gist of the method: (§2)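 Adult female houseflies pretreated with PPP (2.5 µg/fly, topical in acetone, 90 min), then dosed by intrathoracic injection in 0.22 µL water or 25-50% Me2SO/water. Heads were taken 0.5 or 24 h later and homogenized (50 per batch) in 50 mM sodium phosphate pH 7.4. Filtrate (~800 µg protein) was bound with 0.5 nM [3H]QNB, 60 min, 25 °C. Values are relative to vehicle-treated flies; 6−8 measurements over two experiments.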

Test [12] concerns Musca domestica. Put plainly: Toxicity to Musca domestica (house fly) assessed as mortality at 7.5 ug/fly measured after 1.5 hr. Type of test: functional. The gist of the method: as §1
Test [13] concerns Musca domestica. Put plainly: Toxicity to Musca domestica (house fly) assessed as mortality at 25 ug/fly measured after 24 hr. The format is functional. In short, it runs like this: as §1
The subject of test [14] is Musca domestica. Put plainly: Toxicity to Musca domestica (house fly) assessed as mortality at 75 ug/fly measured after 2.5 hr. The format is functional. The gist of the method: as §1
Test [15] relates to Musca domestica. Put plainly: Ex vivo inhibition of [3H]QNB binding in brain of Musca domestica (house fly) at 75 ug/fly measured after 24 hr. Type of test: functional. The gist of the method: as §2
Test [16] has as its system Musca domestica. Kind of test: Toxicity to Musca domestica (house fly) assessed as mortality at 7.5 ug/fly measured after 2.5 hr. Type of test: functional. The gist of the method:
as §1

Test [17] relates to Musca domestica. Put plainly: Toxicity to Musca domestica (house fly) assessed as mortality at 25 ug/fly measured after 2.5 hr. Type of test: functional. The gist of the method:
as §1

For test [18], the system named is Musca domestica. Put plainly: Toxicity to Musca domestica (house fly) assessed as mortality at 25 ug/fly measured after 1 hr. The format is functional. The gist of the method: as §1
Test [19] concerns Musca domestica. Kind of test: Ex vivo inhibition of [3H]QNB binding in brain of Musca domestica (house fly) at 75 ug/fly measured after 0.5 hr. The format is functional. The gist of the method:
as §2

Test [20] has as its system Musca domestica. Kind of test: Toxicity to Musca domestica (house fly) assessed as mortality at 7.5 ug/fly measured after 0.5 hr. The format is functional. The gist of the method: as §1
The test system of test [21] is Musca domestica. Kind of test: Toxicity to Musca domestica (house fly) assessed as mortality at 7.5 ug/fly measured after 24 hr. The format is functional. In short, it runs like this: as §1
For test [22], the system named is Musca domestica. Put plainly: Toxicity to Musca domestica (house fly) assessed as mortality at 25 ug/fly measured after 1.5 hr. Type of test: functional. The gist of the method:
as §1

Test [23] relates to Musca domestica. Kind of test: Toxicity to Musca domestica (house fly) assessed as mortality at 75 ug/fly measured after 24 hr. The format is functional. In short, it runs like this: as §1
The subject of test [24] is Musca domestica. Kind of test: Ex vivo inhibition of [3H]QNB binding in brain of Musca domestica (house fly) at 25 ug/fly measured after 24 hr. Type of test: functional. The gist of the method:
as §2

The subject of test [25] is Musca domestica. Put plainly: Toxicity to Musca domestica (house fly) assessed as mortality at 25 ug/fly measured after 0.5 hr. Type of test: functional. The gist of the method: as §1
Test [26] deals with Musca domestica. Put plainly: Toxicity to Musca domestica (house fly) assessed as mortality at 75 ug/fly measured after 0.5 hr. The format is functional. The gist of the method: as §1
Test [27] relates to Musca domestica. Put plainly: Ex vivo inhibition of [3H]QNB binding in brain of Musca domestica (house fly) at 7.5 ug/fly measured after 24 hr. The format is functional. In short, it runs like this:
as §2

Test [28] concerns Musca domestica. Put plainly: Ex vivo inhibition of [3H]QNB binding in brain of Musca domestica (house fly) at 7.5 ug/fly measured after 0.5 hr. The format is functional. In short, it runs like this:
as §2

With `CCCN(CCC)CC1CCCCN1CCNC(=O)N1c2ccccc2C(=O)Nc2cccnc21` (stereo unspecified), the Activity with Musca domestica [1] was 3%; with Musca domestica [2], 3%; in the test on Musca domestica [4], 3%; in the test with Musca domestica [5] it was 3%; in the test on Musca domestica [7] it was 30%. Moreover, the results for the Ki in test [3] and in test [6] were 4.8 nM and 6.1 nM, respectively.
For the compound `C[C@H](C1=C(CCN(C)C)Cc2ccccc21)c1ccccn1`, the Activity in the test on Musca domestica [8] turned out to be 100%; in the test on Musca domestica [9] it was 100%; with Musca domestica [10], 0%; in the test with Musca domestica [12], 0%; in the test on Musca domestica [13], 3%; in the test on Musca domestica [14], 97%. For the same compound, the Activity in the test on Musca domestica [16] worked out at 0%; in the test on Musca domestica [17], 17%; in the test on Musca domestica [18], 70%; in the test on Musca domestica [20] it was 10%; with Musca domestica [21] it was 0%; in the test with Musca domestica [22], 40%. Further, the results for the Activity in the test on Musca domestica [23], with Musca domestica [25] and in the test on Musca domestica [26] were 23%, 100% and 100%, respectively. The “inhibition (INH)” value with Musca domestica [11] was 41%; in the test with Musca domestica [15], 28%; in the test on Musca domestica [19] it was 81%; with Musca domestica [24], 0%. For the same compound, the Ki (usually a measure of affinity in units of concentration, obtained from inhibition or displacement) in [3] turned out to be 510 nM; in test [6], 660 nM.
Consider `C[N+]1(C)CCC(OC(=O)C(c2ccccc2)c2ccccc2)CC1.[I-]` [4-DAMP], for which the Activity is 67% in the test with Musca domestica [8]; 57% with Musca domestica [9]; 10% in the test with Musca domestica [10]; 7% in the test with Musca domestica [12]; 10% in the test with Musca domestica [13]; 60% in the test on Musca domestica [14]. The Activity was 3% with Musca domestica [16]; 20% in the test on Musca domestica [17]; 47% in the test on Musca domestica [18]; 10% in the test on Musca domestica [20]; 7% with Musca domestica [21]; 40% in the test with Musca domestica [22]. Moreover, the Activity with Musca domestica [23] stood at 33%; in the test on Musca domestica [25] it was 60%; with Musca domestica [26] it was 100%. Besides, the “inhibition (INH)” value came out at 92% with Musca domestica [11], 49% with Musca domestica [27], 59% with Musca domestica [24] and 79% in the test on Musca domestica [28]. The Ki in test [3] stood at 15 nM; in test [6], 18 nM.
With `CCN(CC)CC1CCCCN1CC(=O)N1c2ccccc2C(=O)Nc2cccnc21` (stereo unspecified) [OTENZEPAD], the Activity in the test with Musca domestica [1] came to 10%; in the test on Musca domestica [2], 10%; in the test with Musca domestica [4], 10%; with Musca domestica [5], 3%; with Musca domestica [7], 17%. Also, the values for the inhibition constant (Ki) in [3] and in test [6] were 1220 nM and 1380 nM, respectively.
